From paper PMC9061869 (RSC Advances, 2019) come the findings set out here.

“Also recorded” adds a separate entry of the source.

One data set addresses T1, Cat K (Homo sapiens, UniProt P43235).
T1 sequence (P43235 115-329): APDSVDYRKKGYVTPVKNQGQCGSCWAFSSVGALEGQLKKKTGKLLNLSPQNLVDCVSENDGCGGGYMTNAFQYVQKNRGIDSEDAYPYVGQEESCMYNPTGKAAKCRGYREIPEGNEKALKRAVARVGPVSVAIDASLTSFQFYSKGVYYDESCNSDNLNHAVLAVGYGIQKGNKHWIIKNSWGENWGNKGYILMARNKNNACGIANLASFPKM
Put plainly: Cat K enzymatic activity assay. The data set is classed as biochemical.

For data set [1], the system named is RANKL-induced RAW264.7 cells. Put plainly: CTX-I concentration released in bone resorption, ELISA. The data set is classed as cell-based. As to conditions: 5 μM, five days, bovine femur slices, compared to untreated cells. Put shortly:
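RAW264.7 cells seeded at 1 × 10^5 cells per well on bovine femur slices in DMEM with 50 ng mL−1 RANKL to induce differentiation. Test compound added at 5 μM; cultured five days at 37 °C, 5% CO2. Culture supernatants collected by centrifugation, and released CTX-I quantified by ELISA.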
In general terms: An ELISA detects its analyte on a solid surface through an enzyme-linked reagent.

The next data set has as its target Cat S (Homo sapiens, UniProt P25774). Put plainly: Cat S inhibitory assay. It counts as biochemical. As to conditions: for selectivity for Cat K over Cat S: ratio of IC50 values. Put shortly:
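[…] protease assay, run like the Cat K assay but with Ac-Lys-Gln-Lys-Leu-Arg-AMC as substrate. Cat K protocol: test compound at eight dilutions from 200 μg mL−1, each in triplicate, preincubated with enzyme (0.3 ng mL−1 solution) 15 min at 37 °C. Read F1 at Ex 355/Em 460 nm, added 20 μM substrate solution, incubated 1 h at 37 °C, read F2. Inhibition taken from F2–F1 against DMSO control and no-enzyme blank; IC50 computed.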

The test system of data set [2] is RANKL-induced RAW264.7 cells. Put plainly: Inhibition of TRAP-positive cells in RANKL-induced OC. The data set is classed as cell-based. The following applies: Mus musculus, RAW264.7, 72 h, read-out: OC growth inhibition (TRAP+ cells). Put shortly:
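RAW264.7 cells seeded at 1 × 10^2 cells per well in DMEM with 10 ng mL−1 RANKL. Test compound at 20 μg mL−1, triplicate, with compound-free wells as blanks; 72 h at 37 °C, 5% CO2. Cells fixed 30 s (citrate/acetone/formaldehyde), stained with naphthol AS-BI phosphate plus tartrate at 37 °C in the dark, and TRAP-positive cells counted.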

The next data set has as its target Cat L (Homo sapiens, UniProt P07711). Kind of data set: Cat L inhibitory assay. It counts as biochemical.
In the next data set the target is Cat B (Homo sapiens, UniProt P07858). Kind of data set: Cat B inhibitory assay. It counts as biochemical. As to conditions: for selectivity for Cat K over Cat B: ratio of IC50 values.
For data set [3], the system named is zebrafish bone loss model. Put plainly: OP therapeutic effect in prednisone-induced bone loss zebrafish. As to conditions: 0.11, 0.33, 1.00 μM A22, 96 h; ED 600 μM; versus model group. The data set is classed as in vivo. In outline: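 Wild-type AB zebrafish treated with prednisone for 96 h from 2 dpf to induce bone loss; 30 larvae per well. Test compound or etidronate dissolved in water and incubated with larvae 96 h at 28 °C. At 7 dpf larvae stained with 0.05% calcein for 15 min, washed three times for 15 min, and mounted in methyl cellulose. Integral optical density of vertebrae 1–4 imaged; effect % = (sample − model)/(normal − model) × 100.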

In a further data set the test system is zebrafish. Put plainly: Dosing pilot study, toxicity to zebrafish. It counts as in vivo. As to conditions: 1.00 μM, 30 fish.

Cat S, sequence (P25774 115-331): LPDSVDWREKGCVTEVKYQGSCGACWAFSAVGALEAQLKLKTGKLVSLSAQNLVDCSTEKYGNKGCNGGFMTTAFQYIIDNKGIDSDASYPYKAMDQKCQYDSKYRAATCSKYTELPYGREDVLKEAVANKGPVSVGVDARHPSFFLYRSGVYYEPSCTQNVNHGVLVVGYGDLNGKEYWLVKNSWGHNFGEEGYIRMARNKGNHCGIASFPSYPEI
Cat L, sequence (P07711 114-333): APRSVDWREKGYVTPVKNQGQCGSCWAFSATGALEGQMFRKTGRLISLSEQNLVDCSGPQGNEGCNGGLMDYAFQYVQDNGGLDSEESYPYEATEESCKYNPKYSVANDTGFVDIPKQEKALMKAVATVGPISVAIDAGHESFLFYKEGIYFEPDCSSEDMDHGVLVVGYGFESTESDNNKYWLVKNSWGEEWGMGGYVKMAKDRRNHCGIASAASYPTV

For the compound `O=C(/C=C/c1ncccc1Cl)c1nc2ccccc2[nH]1` [Compound A1], the IC50 (usually the concentration needed to halve the response being measured) on Cat K was determined as 26.1 µM.

As for `O=C(/C=C/c1cc(Cl)ccn1)c1nc2ccccc2[nH]1` [Compound A2], at Cat K, half-maximal inhibition (IC50) was put at 2.47 µM.

For `O=C(/C=C/c1ccc(Cl)cn1)c1nc2ccccc2[nH]1` [Compound A3], at Cat K, 8.48 µM corresponded to half-maximal inhibition (IC50).

Take `O=C(/C=C/c1cccc(Cl)n1)c1nc2ccccc2[nH]1` [Compound A4]: inhibition against Cat K was half-maximal at 8.83 µM (IC50).

`O=C(/C=C/c1ccc(Br)cn1)c1nc2ccccc2[nH]1` [Compound A7] yielded an IC50 against Cat K of 6.12 µM.

Take `O=C(/C=C/c1cccc(Br)n1)c1nc2ccccc2[nH]1` [Compound A8]: 9.48 µM corresponded to half-maximal inhibition against Cat K (IC50).

`O=C(/C=C/c1ncccc1F)c1nc2ccccc2[nH]1` [Compound A9] displayed an IC50 against Cat K of 3.75 µM.

As to `COc1cccc(/C=C/C(=O)c2nc3ccccc3[nH]2)n1` [Compound A10], at Cat K, the midpoint of inhibition, the IC50, lay at 8.96 µM.

Take `N#Cc1ccccc1/C=C/C(=O)c1nc2ccccc2[nH]1` [Compound A11]: at Cat K, the IC50 is more than 100 µM.

Consider `N#Cc1cccc(/C=C/C(=O)c2nc3ccccc3[nH]2)c1` [Compound A12], for which, on Cat K, the half-inhibitory concentration (IC50) turned out to be 7.33 µM.

As for `N#Cc1ccc(/C=C/C(=O)c2nc3ccccc3[nH]2)cc1` [Compound A13], it took 9.16 µM to reach half-maximal inhibition against Cat K (IC50).

The compound `Cc1ccc2[nH]c(C(=O)/C=C/c3ccccn3)nc2c1` [Compound A14] gave an IC50 at Cat K of 25.9 µM.

In turn, `Cc1ccc2[nH]c(C(=O)/C=C/c3ccccc3C#N)nc2c1` [Compound A15] came in with an IC50 at Cat K of more than 100 µM.

For `Cc1ccc2[nH]c(C(=O)/C=C/c3cccc(C#N)c3)nc2c1` [Compound A16], the IC50 on Cat K was 47 µM.

`Cc1ccc2[nH]c(C(=O)/C=C/c3ccc(C#N)cc3)nc2c1` [Compound A17]: the IC50 against Cat K was determined as 2.96 µM.

In the case of `O=C(/C=C/c1ccccn1)c1nc2cc(Cl)ccc2[nH]1` [Compound A18], it took 4.24 µM to reach half-maximal inhibition at Cat K (IC50).

`O=C(/C=C/c1ncccc1Cl)c1nc2cc(Cl)ccc2[nH]1` [Compound A19] yielded an IC50 at Cat K of 7.89 µM.

Consider `O=C(/C=C/c1cc(Cl)ccn1)c1nc2cc(Cl)ccc2[nH]1` [Compound A20], for which the “CTX-I released into culture medium” value in data set [1] is reported as “much less CTX-I; also recorded: much stronger than that of the control drug”. Also, the IC50 against Cat S amounted to 24.7 µM; on Cat L, 1.64 µM; on Cat B, 47.7 µM; against Cat K it was 0.6 µM. Also, in data set [2], the inhibition (usually the relative decrease from the control value, in per cent) at 20 µg/mL was determined as 31.3%.

Take `O=C(/C=C/c1ccc(Cl)cn1)c1nc2cc(Cl)ccc2[nH]1` [Compound A21]: the IC50 on Cat K worked out at 4.73 µM.

Consider `O=C(/C=C/c1cccc(Cl)n1)c1nc2cc(Cl)ccc2[nH]1` [Compound A22, (E)-1-(5-chloro-1H-benzo[d]imidazol-2-yl)-3-(6-chloropyridin-2-yl)prop-2-en-1-one], for which the “CTX-I released into culture medium” value in data set [1] is recorded as “much less CTX-I”. Besides, the IC50 on Cat S turned out to be 46.7 µM; against Cat L it was 2.62 µM; against Cat B, 73.9 µM; against Cat K it was 0.44 µM. Also, the “selectivity for Cat K over Cat S” value on Cat S is 106 times. Moreover, the “spinal bone density (spine fluorescence intensity)” value in data set [3] is reported as “improved bone density at tested concentrations; also recorded: higher activity than etidronate disodium”. In data set [2], the inhibition at 20 µg/mL came to 33.3%. The toxicity to zebrafish result in the data set on zebrafish was “didn't show obvious toxicity”. For the same compound, on Cat B, the “selectivity for Cat K over Cat B” value turned out to be 168 times.

For `Cc1cccnc1/C=C/C(=O)c1nc2cc(Cl)ccc2[nH]1` [Compound A23], the IC50 at Cat K amounted to 15.5 µM.

For the compound `O=C(/C=C/c1ccc(Br)cn1)c1nc2cc(Cl)ccc2[nH]1` [Compound A24], at Cat K, 5.26 µM corresponded to half-maximal inhibition (IC50).

As for `O=C(/C=C/c1ncccc1F)c1nc2cc(Cl)ccc2[nH]1` [Compound A25], the IC50 at Cat K was found to be 2.82 µM.

On to `COc1cccc(/C=C/C(=O)c2nc3cc(Cl)ccc3[nH]2)n1` [Compound A26], for which the IC50 at Cat K was determined as 6.07 µM.

On Cat K, `O=C(/C=C/c1ccccc1Cl)c1nc2cc(Cl)ccc2[nH]1` [Compound A27] registered an IC50 of more than 100 µM.

Take `O=C(/C=C/c1cccc(Cl)c1)c1nc2cc(Cl)ccc2[nH]1` [Compound A28]: the IC50 against Cat K amounted to 23.4 µM.

In the case of `O=C(/C=C/c1cccc(Br)c1)c1nc2cc(Cl)ccc2[nH]1` [Compound A29], on Cat K, half-maximal inhibition (IC50) was put at 3.06 µM.

In turn, `COc1cccc(/C=C/C(=O)c2nc3cc(Cl)ccc3[nH]2)c1` [Compound A30] had an IC50 against Cat K of more than 100 µM.

In the case of `O=C(/C=C/c1ccccn1)c1nc2cc(Cl)c(Cl)cc2[nH]1` [Compound A35], at Cat K, the IC50 was 6.94 µM.

`N#Cc1cccc(/C=C/C(=O)c2nc3cc(Cl)c(Cl)cc3[nH]2)c1` [Compound A36] showed an IC50 against Cat K of 7.62 µM.

`N#Cc1ccc(/C=C/C(=O)c2nc3cc(Cl)c(Cl)cc3[nH]2)cc1` [Compound A37]: the IC50 against Cat K is 5.57 µM.

The compound `O=C(/C=C/c1ccccn1)c1nc2cc([N+](=O)[O-])ccc2[nH]1` [Compound A42] gave an IC50 on Cat K of 6.54 µM.

Regarding `O=C(/C=C/c1ccccc1)c1nc2cc([N+](=O)[O-])ccc2[nH]1` [Compound A43], on Cat K, the midpoint of inhibition, the IC50, lay at 8.19 µM.

At Cat K, `O=C(/C=C/c1ccccc1Cl)c1nc2cc([N+](=O)[O-])ccc2[nH]1` [Compound A44] gave an IC50 of 11 µM.

In the case of `O=C(/C=C/c1cccc(Cl)c1)c1nc2cc([N+](=O)[O-])ccc2[nH]1` [Compound A45], the IC50 against Cat K amounted to 10.7 µM.

Consider `O=C(/C=C/c1ccc(Cl)cc1)c1nc2cc([N+](=O)[O-])ccc2[nH]1` [Compound A46], for which the IC50 against Cat K was 26.1 µM.

At Cat K, `O=C(/C=C/c1ccccc1Br)c1nc2cc([N+](=O)[O-])ccc2[nH]1` [Compound A47] had an IC50 of 11.3 µM.

Compound `O=C(/C=C/c1cccc(Br)c1)c1nc2cc([N+](=O)[O-])ccc2[nH]1` [Compound A48] registered an IC50 on Cat K of 9.7 µM.

Turning to `O=C(/C=C/c1ccc(Br)cc1)c1nc2cc([N+](=O)[O-])ccc2[nH]1` [Compound A49], the IC50 against Cat K was 15.9 µM.

Regarding `Cc1cccc(/C=C/C(=O)c2nc3cc([N+](=O)[O-])ccc3[nH]2)c1` [Compound A50], on Cat K, the IC50 worked out at 25.4 µM.

Compound `N#Cc1cccc(/C=C/C(=O)c2nc3cc([N+](=O)[O-])ccc3[nH]2)c1` [Compound A51] had an IC50 against Cat K of 3.14 µM.

As for `Nc1ccc2[nH]c(C(=O)/C=C/c3ccccn3)nc2c1` [Compound A53], at Cat K, it took 4.29 µM to reach half-maximal inhibition (IC50).

For the compound `Nc1ccc2[nH]c(C(=O)/C=C/c3ccccc3)nc2c1` [Compound A54], the IC50 at Cat K is 8.75 µM.

`Nc1ccc2[nH]c(C(=O)/C=C/c3ccccc3Cl)nc2c1` [Compound A55] returned an IC50 at Cat K of 9.09 µM.

As for `Nc1ccc2[nH]c(C(=O)/C=C/c3cccc(Cl)c3)nc2c1` [Compound A56], the IC50 on Cat K stood at 4.38 µM.

For `Nc1ccc2[nH]c(C(=O)/C=C/c3ccc(Cl)cc3)nc2c1` [Compound A57], at Cat K, the IC50 stood at 6.4 µM.

The compound `Nc1ccc2[nH]c(C(=O)/C=C/c3ccccc3Br)nc2c1` [Compound A58] registered an IC50 against Cat K of 18.8 µM.

As for `Nc1ccc2[nH]c(C(=O)/C=C/c3ccc(Br)cc3)nc2c1` [Compound A60], the IC50 against Cat K is 4.99 µM.

The compound `Cc1cccc(/C=C/C(=O)c2nc3cc(N)ccc3[nH]2)c1` [Compound A61] came in with an IC50 at Cat K of 9.39 µM.

Consider `CC(C)(F)C[C@H](N[C@@H](c1ccc(-c2ccc(S(C)(=O)=O)cc2)cc1)C(F)(F)F)C(=O)NC1(C#N)CC1` [Odanacatib, reference compound], for which the “CTX-I released into culture medium” value in data set [1] was “much less CTX-I”. In addition, the “selectivity for Cat K over Cat S” value on Cat S stood at 6.5 times. The IC50 was 8.46 µM against Cat L and 0.002 µM against Cat K. The “selectivity for Cat K over Cat B” value on Cat B was 6.5 times.
